Compound activity from PubChem.
SUMO HTRF inh – SUMOylation inhibition; HTRF SUMOylation assay, SAE1/SAE2 + UBC9, in vitro; P63279; 0.36% of 290,000 active; inhibition, % at 35 µM; in the data active = inhibition above about 50%, passing the limit was not always enough
pCIP destab – compounds decreasing mouse p/CIP protein stability; Q05BA5; F442A p/CIP-EGFP cells, EGFP fluorescence, 16 h; decrease of EGFP signal, % at 10 µM; 0.01% of 290,000 active;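 active = EGFP signal decrease of at least 30% at 10 µM or well 3 SD below plate mean, unless failing retest; inactive = the rest, including hits failing retest or dose response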
T cell HTS – T cell immune modulation candidate; response (vesicle binding), % at 7 µM; 2C CD8+ T cell-vesicle binding, flow cytometry; active compounds read low; 0.068% of 330,000 active;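 active = response, share of CD8 T cells binding vesicles, and their 90th percentile fluorescence all below set limits, cut at about 80% in these data, passing the limit was not always enough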;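 also: values below 100% mean blocked vesicle binding to the CD8+ T cells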
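Benchmarks: naked versus QL9-loaded vesicles / Assay system: purified 2C TCR transgenic mouse naive CD8+ T cells / Technique: high-throughput flow cytometry with anti-B7-1 and anti-CD8 staining / Timing: Cell–vesicle co-incubation 1.5 h at 37 °C, staining 20 min on ice / Read-out: percent CD8+ FL2 mean versus row control / Probe or stimulus: QL9-loaded Drosophila micro-vesicles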
VIM-2 inh – inhibitors of Pseudomonas aeruginosa VIM-2 metallo-beta-lactamase. AID 1527. 0.89% of 290,000 active. purified VIM-2, nitrocefin hydrolysis, epi-absorbance fluorescence. inhibition, % at 5.6 µM;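 active = inhibition above the mean of all tested compounds plus 3 SD, cutoff set per screening run, cut at about 7.5% in these data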;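 also: red hydrolysis product quenches plate fluorescence so inhibitors raise well fluorescence; 0% = enzyme with DMSO and 100% = DMSO without enzyme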
Fh CTSL1 inh – cathepsin L1 inhibition, PFM18AAP counter-screen. 0.49% of 300,000 active. inhibition, % at 5.96 µM. AID 1906. recombinant F. hepatica cathepsin L1, Z-Leu-Arg-MCA fluorescence;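 active = inhibition above the mean of all tested compounds plus 3 SD, set per screening campaign, cut at about 17% in these data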;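 also: 0% = plate median of test compound wells and 100% = 1 µM Z-Phe-Ala-diazomethylketone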
IMP-1 inh – blocks Pseudomonas aeruginosa IMP-1 metallo-beta-lactamase; inhibition, % at 5.6 µM; AID 1556; purified IMP-1, nitrocefin hydrolysis, epi-absorbance fluorescence; 0.45% of 290,000 active;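 active = inhibition above the mean plus 3 SD of all compounds in the same screening run, cut at about 4.5% in these data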;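 also: 0% = IMP-1 with DMSO and 100% = DMSO wells lacking enzyme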
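System – purified recombinant IMP-1 beta-lactamase · Input – IMP-1 dispensed at 0.2 nM · Timing – 15 min preincubation plus 25 min reaction at 25 °C · Signal – Epi-absorbance fluorescence, 480 nm excitation, 530 nm emission · Measure – percent IMP-1 inhibition derived from blank-referenced optical density · Controls – Enzyme-plus-DMSO low control, enzyme-free DMSO high control · Replication – singlicate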
The depositor's hits bear a star; i = inactive; nt = not tested or not shown. Shown are actives, neighbours in structure and some others; about 1.9% of the full set was active somewhere.

SMILES	SUMO HTRF inh	pCIP destab	T cell HTS	VIM-2 inh	Fh CTSL1 inh	IMP-1 inh
COc1cccc(N(CC(=O)NCCSCc2ccco2)S(=O)(=O)c2ccccc2)c1	7	-21	296	1	-1	5.0*
O=C(N/N=C\c1c(O)ccc2ccccc12)c1ccc(O)cc1	-57	-6	122	-2	0	-2
CCOC(=O)c1cnc2nc(NCc3ccc(OC)c(OC)c3)[nH]n2c1=O	18	-8	138	-2	20*	-7
CCN(CC)c1ccc2nc3c4ccccc4c(=O)cc-3oc2c1	-17	-147	294	7	nt	0
CCCCn1c(=N)n(CC(=O)c2ccco2)c2ccccc21	12	-11	172	-2	3	-1
COc1cccc(NC(=O)CCS(=O)(=O)c2ccc3c(c2)oc(=O)n3C)c1	20	-7	246	-1	4	-2
Cc1c(OCC(=O)C(C)(C)C)ccc2c3c(c(=O)oc12)CCCC3	2	-7	155	5	3	-4
CC(C)CC(=O)NC(=S)Nc1ccccc1N1CCCC1	22	3	436	6	20*	-1
Cc1ccc(S(=O)(=O)/N=C2/NC(=O)/C(=C/c3ccc(Br)o3)S2)cc1	13	-8	258	-3	4	-3
CCC(c1nnc(SCC(=O)Nc2ccc(C(C)=O)cc2)n1C1CCCCC1)N(C)C (stereo not given)	-8	10	275	12*	0	-3
CCOc1ccc(C2CC(c3ccccc3C)n3nc(N)nc3N2)cc1 (stereo not given)	-8	-17	53*	-5	-1	-3
COc1ccc(-c2n[nH]c(=S)n2-c2ccc(C)cc2)cc1OC	-4	2	182	2	-1	-2
CS(=O)(=O)Nc1ccc(-c2n[nH]c(=S)n2-c2ccccc2)cc1	20	-4	595	8.2*	-3	-3
Cc1c(/C=N\NC(=O)c2cccc(F)c2)cnn1C	12	-2	264	-4	2	-3
Cc1cc(C)n2c3c(c(C#N)c2n1)CCCC3	14	0	0	7.7*	3	-8
Cc1ccccc1NS(=O)(=O)c1cccc2nonc12	3	-30	267	2	0	-2
COc1cc2nc(CN(C)Cc3ccc(OC)c(OC)c3OC)[nH]c(=O)c2cc1OC	0	-8	238	-3	-1	-3
CC(C)[C@H](NC(=O)OCc1ccccc1)C(=O)OCc1cc(=O)oc2cc(O)ccc12	6	8	286	-2	-8	-1
CCCn1c(=N)c(C#N)cc2c(=O)n3ccccc3nc21	14	-12	165	1	6	-2
Cn1cccc1C(=O)NNC(=O)c1ccccc1Br	nt	nt	0.0*	nt	5	nt
COc1ccccc1N1CCN(C(=O)c2cc3c(=O)n(C)c4ccccc4c3n2C)CC1	25	-29	349	8.8*	3	-2
Cc1cc2c(cc1S(=O)(=O)NCCc1ccccc1)NC(=O)CO2	nt	nt	20*	nt	3	nt
CCOc1cc(N2CCOCC2)c(OCC)cc1NC(=O)COC(=O)C1CCCN1S(=O)(=O)c1ccccc1F (stereo not given)	nt	nt	220	nt	nt	nt
O=C(NNC(=O)c1ccc(F)cc1F)c1ccc2c(c1)OCO2	10	9	201	1	-4	-1
Cc1c(CC(=O)O)c(=O)oc2c(C)c(OCc3ccc(F)cc3Cl)ccc12	nt	-1	139	-2	0	20*
SMILES	SUMO HTRF inh	pCIP destab	T cell HTS	VIM-2 inh	Fh CTSL1 inh	IMP-1 inh
Cc1ccc(C2=NN(C(=O)CCl)C(c3cccs3)C2)o1 (stereo not given)	6	-3	270	0	18*	-1
COc1ccc(CC(=O)NC2CCN(CC(=O)Nc3ccc4c(c3)OCCO4)CC2)cc1OC	7	-5	685	-4	-3	12*
COCCN(C(=O)CSc1nnc(-c2ccc(C(C)(C)C)cc2)n1N)c1c(N)n(CC(C)C)c(=O)[nH]c1=O	nt	nt	419	nt	3	nt
CCOC(=O)/C=C1\CN(C(C)c2ccccc2)S(=O)(=O)c2ccccc21 (stereo not given)	-6	-4	474	-2	-1	-2
Cc1ccc2nc3c(cc(C(=O)NCCN4CCOCC4)c(=N)n3CCCN3CCOCC3)c(=O)n2c1	27	-2	409	8.9*	-1	-4
O=C1/C(=C\c2ccc(O)cc2)SC(=S)N1Cc1ccccc1	7	-13	116	1	-1	2
O=[N+]([O-])c1ccccc1/C=N/n1c(-c2ccccc2)n[nH]c1=S	-7	8	282	0	5	-5
Cc1cc2c(c(=O)o1)C(CCC1CCCCC1)C(C#N)=C(N)O2 (stereo not given)	4	-14	238	-2	-2	11*
Nc1c(C(=O)Nc2ccc(Br)cc2)sc2nc(-c3ccco3)ccc12	72*	-8	352	-2	5	-3
CN1CCN(Cc2oc(CO)cc(=O)c2O)CC1	16	0	466	1	-2	1
Cc1ccc2nc(Cl)c3cc(C(=O)N(CCN(C)C)Cc4ccco4)sc3c2c1	0	-2	160	8.3*	5	2
C=C(C(=O)O)C(CCCCCC)C(=O)O (stereo not given)	-1	5	233	4	2	14*
O=C1CC(C(=O)N2CCN(c3ccccc3)CC2)CN1Cc1ccccc1 (stereo not given)	nt	nt	341	nt	nt	nt
COc1cc(/C=N/NC(N)=S)cc(Br)c1OCc1ccccc1F	-6	-14	181	-1	5	-3
Cn1c(-c2ccc(C=O)s2)nc2ccccc21	56*	-12	142	-1	-2	-3
CCCCC1(C)OC(=O)C(=Cc2ccc(-c3ccc(Cl)c(C(=O)O)c3)o2)C(=O)O1 (stereo not given)	26	-3	378	2	1	29*
CCCCCn1c(N)c(C#N)c2nc3ccccc3nc21	88*	-2	375	1	4	-1
CCN(CC)C(=O)CS(=O)(=O)CC(=O)Nc1cc(OCCOC)c(Cl)cc1Cl	8	-18	139	0	-1	-3
O=C(c1cccc(S(=O)(=O)Nc2ccccc2Cl)c1)N1CCN(c2ccccc2O)CC1	nt	nt	327	nt	nt	nt
CCc1ccc(OCc2cccc(C(=O)N/N=C\c3cnn(C)c3C)c2)cc1	4	-4	nt	-2	nt	6.4*
CC(NC(=O)CNC(=O)c1cccs1)c1cccc(C(F)(F)F)c1 (stereo not given)	nt	nt	329	nt	nt	nt
C/C(=N/Nc1nc(C)c(C)s1)c1cccc([N+](=O)[O-])c1	11	0	195	-2	90*	-2
COc1ccc(/C=N/NC(=O)c2nn(C)cc2Br)cc1CSCc1ccco1	11	-19	223	2	5	18*
